In brackets after ≈: the same amount, converted by molar mass.
What was measured:
[1] = test system: Mycobacterium tuberculosis; test: Antimycobacterial activity against Mycobacterium tuberculosis CNTC My 331/88 ATCC 27294 after 14 days; assay type: functional; details: CNTC My 331/88 ATCC 27294, 336 h
In short: (§1)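 Sula semi-synthetic medium at 37 °C. Compounds were dissolved in DMSO (max. 5% DMSO in water) and added to the medium at 1000, 500, 250, 125, 62, 31, 16, 8, 4, 2 and 1 μmol L⁻¹. MIC was read after 7, 14 and 21 days of incubation at 37 °C. Strains came from the Czech National Collection of Type Cultures.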

[2] = test system: Mycobacterium tuberculosis; test: Antimycobacterial activity against Mycobacterium tuberculosis CNTC My 331/88 ATCC 27294 after 21 days; assay type: functional; details: CNTC My 331/88 ATCC 27294, 504 h; in short: as §1
Mycobacterium avium [3] = test: Antimycobacterial activity against Mycobacterium avium CNTC My 330/88 after 14 days; assay type: functional; details: CNTC My 330/88, 336 h; in short: as §1
Mycobacterium avium [4] = test: Antimycobacterial activity against Mycobacterium avium CNTC My 330/88 after 21 days; assay type: functional; details: CNTC My 330/88, 504 h; in short: as §1
Mycobacterium kansasii [5] = test: Antimycobacterial activity against Mycobacterium kansasii CNTC My 335/80 after 7 days; assay type: functional; details: 168 h
In short: (§2)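 MIC in Sula semi-synthetic medium at 37 °C. M. kansasii 6509/96 is a clinical isolate; M. kansasii CNTC My 235/80 comes from the Czech national collection. Compounds were dissolved in DMSO (max. 5% DMSO in water) and tested at 1000, 500, 250, 125, 62, 31, 16, 8, 4, 2 and 1 μmol L⁻¹. MIC was read after 7, 14 and 21 days.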

Mycobacterium kansasii [6] = test: Antimycobacterial activity against Mycobacterium kansasii CNTC My 335/80 after 14 days; assay type: functional; details: 336 h; in short: as §2
Mycobacterium kansasii [7] = test: Antimycobacterial activity against Mycobacterium kansasii CNTC My 335/80 after 21 days; assay type: functional; details: 504 h; in short: as §2
Mycobacterium kansasii [8] = test: Antimycobacterial activity against Mycobacterium kansasii 6509/96 isolate after 7 days; assay type: functional; details: 6509/96, 168 h; in short: as §2
Mycobacterium kansasii [9] = test: Antimycobacterial activity against Mycobacterium kansasii 6509/96 isolate after 14 days; assay type: functional; details: 6509/96, 336 h; in short: as §2
Mycobacterium kansasii [10] = test: Antimycobacterial activity against Mycobacterium kansasii 6509/96 isolate after 21 days; assay type: functional; details: 6509/96, 504 h; in short: as §2
HepG2 = test: Cytotoxicity against human HepG2 cells by MTT assay; assay type: cell-based
In short: (§3)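 MTT viability assay in RPMI-1640 without phenol red with 10% FCS and 2 mM L-glutamine, at 37 °C and 5% CO₂. HepG2 seeded at 5×10³ cells/well; fresh human PBMC at 2.0×10⁵ cells/well. After 24 h, cells were exposed overnight in serum-free medium, then given MTT (2 mg mL⁻¹) for 4 h. Formazan dissolved in DMSO, OD540 minus OD620, compared with untreated controls. IC50 taken from dose-response curves; two independent experiments, 4–8 parallels.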

PBMC = test: Cytotoxicity against human PBMC by MTT assay; assay type: cell-based; in short: as §3
[11] = Selectivity index, ratio of IC50 for human HepG2 cells to MIC for Mycobacterium tuberculosis CNTC My 331/88 ATCC 27294; assay type: functional
In short: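 HepG2 human hepatoma cells in RPMI-1640 without phenol red with 10% FCS, 2 mM L-glutamine and gentamycin, at 37 °C and 5% CO₂. Seeded at 5×10³ cells/well and grown 24 h, then treated overnight in serum-free medium. Read-out was MTT (4 h), formazan dissolved in DMSO, OD540 minus OD620. IC50 was taken from dose-response curves, two experiments with 4–8 parallels. MIC was measured in Sula medium.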

[12] = Stability of compound in 0.01 M HCl buffer assessed as pseudo-first order rate constant at pH 2 by UV-vis spectroscopic analysis; assay type: physicochemical
In short: (§4)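 Hydrolytic stability followed by diode-array UV-vis at 37 ± 0.1 °C on ca. 5×10⁻⁵ mol L⁻¹ solutions. Ionic strength was set to 1 mol L⁻¹ with KCl; buffer pH was checked with a glass electrode. Spectra recorded over 200–500 nm with time. Pseudo-first-order k_obs was fitted from the absorbance-time curve at 267 nm.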

[13] = Stability of compound in 0.007 M HCl buffer assessed as pseudo-first order rate constant at pH 2.16 by UV-vis spectroscopic analysis; assay type: physicochemical; in short: as §4
[14] = Stability of compound in 0.005 M HCl buffer assessed as pseudo-first order rate constant at pH 2.3 by UV-vis spectroscopic analysis; assay type: physicochemical; in short: as §4
[15] = Stability of compound in 0.001 HCl buffer assessed as pseudo-first order rate constant at pH 3 by UV-vis spectroscopic analysis; assay type: physicochemical; in short: as §4
[16] = Stability of compound in 0.0005 HCl buffer assessed as pseudo-first order rate constant at pH 3.3 by UV-vis spectroscopic analysis; assay type: physicochemical; in short: as §4
[17] = Stability of compound in methoxyacetate buffer assessed as pseudo-first order rate constant at pH 3.35 by UV-vis spectroscopic analysis; assay type: physicochemical; in short: as §4
[18] = Stability of compound in acetate buffer assessed as pseudo-first order rate constant at pH 4.55 by UV-vis spectroscopic analysis; assay type: physicochemical; in short: as §4
[19] = Stability of compound in phosphate buffer assessed as pseudo-first order rate constant at pH 5.81 by UV-vis spectroscopic analysis; assay type: physicochemical; in short: as §4
[20] = Stability of compound in imidazole buffer assessed as pseudo-first order rate constant at pH 7.23 by UV-vis spectroscopic analysis; assay type: physicochemical; in short: as §4
[21] = Stability of compound in N-Methylmorpholine buffer assessed as pseudo-first order rate constant at pH 7.86 by UV-vis spectroscopic analysis; assay type: physicochemical; in short: as §4
[22] = Stability of compound in TRIS buffer assessed as pseudo-first order rate constant at pH 8.92 by UV-vis spectroscopic analysis; assay type: physicochemical; in short: as §4
[23] = Stability of compound in carbonate buffer assessed as pseudo-first order rate constant at pH 9.71 by UV-vis spectroscopic analysis; assay type: physicochemical; in short: as §4
[24] = Stability of compound in 0.005 M KOH buffer assessed as pseudo-first order rate constant at pH 11.7 by UV-vis spectroscopic analysis; assay type: physicochemical; in short: as §4
[25] = Stability of compound in 0.1 M KOH buffer assessed as pseudo-first order rate constant at pH 13 by UV-vis spectroscopic analysis; assay type: physicochemical; in short: as §4

Structure (SMILES) | MIC [1] [µM] | MIC [2] [µM] | MIC (Mycobacterium avium [3]) [µM] | MIC (Mycobacterium avium [4]) [µM] | MIC (Mycobacterium kansasii [5]) [µM] | MIC (Mycobacterium kansasii [6]) [µM] | MIC (Mycobacterium kansasii [7]) [µM] | MIC (Mycobacterium kansasii [8]) [µM] | MIC (Mycobacterium kansasii [9]) [µM] | MIC (Mycobacterium kansasii [10]) [µM] | further results
O=C(N/N=C/Nc1ccc(Br)c(F)c1)c1ccncc1 | 1 (≈ 0.337 µg/mL) | 1 (≈ 0.337 µg/mL) | 250 (≈ 84.3 µg/mL) | 250 (≈ 84.3 µg/mL) | 62.5 (≈ 21.1 µg/mL) | 250 (≈ 84.3 µg/mL) | 250 (≈ 84.3 µg/mL) | 8 (≈ 2.7 µg/mL) | 8 (≈ 2.7 µg/mL) | 16 (≈ 5.39 µg/mL) | IC50 (HepG2): 162 µM; IC50 (PBMC): 326 µM; Ratio [11]: 162; Activity [12]: 0.00285 s⁻¹; Activity [13]: 0.00192 s⁻¹; Activity [14]: 0.0017 s⁻¹; Activity [15]: 0.000514 s⁻¹; Activity [16]: 0.000322 s⁻¹; Activity [17]: 0.000425 s⁻¹; Activity [18]: 0.000114 s⁻¹; Activity [19]: 0.000071 s⁻¹; Activity [20]: 0.000013 s⁻¹; Activity [21]: 0.000012 s⁻¹; Activity [22]: 0.000055 s⁻¹; Activity [23]: 0.0000445 s⁻¹; Activity [24]: 0.00011 s⁻¹; Activity [25]: 0.0000691 s⁻¹
O=C(N/N=C/Nc1cccc(Cl)c1)c1ccncc1 | 1 (≈ 0.275 µg/mL) | 1 (≈ 0.275 µg/mL) | 500 (≈ 137 µg/mL) | 1000 (≈ 275 µg/mL) | 125 (≈ 34.3 µg/mL) | 500 (≈ 137 µg/mL) | 500 (≈ 137 µg/mL) | 16 (≈ 4.4 µg/mL) | 16 (≈ 4.4 µg/mL) | 16 (≈ 4.4 µg/mL) | 
COc1ccc(N/C=N/NC(=O)c2ccncc2)cc1 | 2 (≈ 0.541 µg/mL) | 4 (≈ 1.08 µg/mL) | 500 (≈ 135 µg/mL) | 500 (≈ 135 µg/mL) | 250 (≈ 67.6 µg/mL) | 500 (≈ 135 µg/mL) | 1000 (≈ 270 µg/mL) | 16 (≈ 4.32 µg/mL) | 16 (≈ 4.32 µg/mL) | 32 (≈ 8.65 µg/mL) | 
O=C(N/N=C/Nc1cccc([N+](=O)[O-])c1)c1ccncc1 | 2 (≈ 0.571 µg/mL) | 2 (≈ 0.571 µg/mL) | 250 (≈ 71.3 µg/mL) | 500 (≈ 143 µg/mL) | 125 (≈ 35.7 µg/mL) | 250 (≈ 71.3 µg/mL) | 500 (≈ 143 µg/mL) | 8 (≈ 2.28 µg/mL) | 16 (≈ 4.56 µg/mL) | 16 (≈ 4.56 µg/mL) | 
O=C(N/N=C/Nc1cccc(F)c1)c1ccncc1 | 1 (≈ 0.258 µg/mL) | 1 (≈ 0.258 µg/mL) | 500 (≈ 129 µg/mL) | 1000 (≈ 258 µg/mL) | 125 (≈ 32.3 µg/mL) | 1000 (≈ 258 µg/mL) | > 1000 | 16 (≈ 4.13 µg/mL) | 16 (≈ 4.13 µg/mL) | 16 (≈ 4.13 µg/mL) | 
NNC(=O)c1ccncc1 [ISONIAZID] | 1 (≈ 0.137 µg/mL) | 1 (≈ 0.137 µg/mL) | > 250 | > 250 | > 250 | > 250 | > 250 | 2 (≈ 0.274 µg/mL) | 4 (≈ 0.549 µg/mL) | 4 (≈ 0.549 µg/mL) | IC50 (HepG2): > 1000 µM
O=C(N/N=C/Nc1ccc(F)cc1)c1ccncc1 | 1 (≈ 0.258 µg/mL) | 2 (≈ 0.517 µg/mL) | 250 (≈ 64.6 µg/mL) | 500 (≈ 129 µg/mL) | 250 (≈ 64.6 µg/mL) | 1000 (≈ 258 µg/mL) | > 1000 | 8 (≈ 2.07 µg/mL) | 8 (≈ 2.07 µg/mL) | 8 (≈ 2.07 µg/mL) | 
COc1cccc(N/C=N/NC(=O)c2ccncc2)c1 | 2 (≈ 0.541 µg/mL) | 2 (≈ 0.541 µg/mL) | 500 (≈ 135 µg/mL) | 500 (≈ 135 µg/mL) | 250 (≈ 67.6 µg/mL) | 500 (≈ 135 µg/mL) | 1000 (≈ 270 µg/mL) | 16 (≈ 4.32 µg/mL) | 16 (≈ 4.32 µg/mL) | 16 (≈ 4.32 µg/mL) | 
O=C(N/N=C/Nc1ccc(O)cc1)c1ccncc1 | 4 (≈ 1.03 µg/mL) | 8 (≈ 2.05 µg/mL) | 500 (≈ 128 µg/mL) | 500 (≈ 128 µg/mL) | 250 (≈ 64.1 µg/mL) | 500 (≈ 128 µg/mL) | 500 (≈ 128 µg/mL) | 32 (≈ 8.2 µg/mL) | 62.5 (≈ 16 µg/mL) | 62.5 (≈ 16 µg/mL) | 
O=C(N/N=C/Nc1ccc(F)c(Cl)c1)c1ccncc1 | 1 (≈ 0.293 µg/mL) | 2 (≈ 0.585 µg/mL) | 250 (≈ 73.2 µg/mL) | 500 (≈ 146 µg/mL) | 250 (≈ 73.2 µg/mL) | 1000 (≈ 293 µg/mL) | > 1000 | 16 (≈ 4.68 µg/mL) | 16 (≈ 4.68 µg/mL) | 32 (≈ 9.37 µg/mL) | 

Source: ChEMBL document CHEMBL1909504, “New series of isoniazid hydrazones linked with electron-withdrawing substituents” (Eur J Med Chem, 2011)
